Screens deposited in PubChem BioAssay by Broad Institute.
IDH1 R132H inh = inhibitors of IDH1 R132H reductase, primary screen, biochemical, plate reader, single point. inhibition, % at 10 µM. AID 624101, 2012. diaphorase/resazurin fluorescence, 60 min. 70,000 compounds, 0.18% hits. Isocitrate dehydrogenase [NADP] cytoplasmic (Homo sapiens), O75874; in the data active = inhibition above about 34%; inconclusive = no clear call, values can overlap the other calls; inactive = below about 11%
Target sequence (O75874 whole entry R132H): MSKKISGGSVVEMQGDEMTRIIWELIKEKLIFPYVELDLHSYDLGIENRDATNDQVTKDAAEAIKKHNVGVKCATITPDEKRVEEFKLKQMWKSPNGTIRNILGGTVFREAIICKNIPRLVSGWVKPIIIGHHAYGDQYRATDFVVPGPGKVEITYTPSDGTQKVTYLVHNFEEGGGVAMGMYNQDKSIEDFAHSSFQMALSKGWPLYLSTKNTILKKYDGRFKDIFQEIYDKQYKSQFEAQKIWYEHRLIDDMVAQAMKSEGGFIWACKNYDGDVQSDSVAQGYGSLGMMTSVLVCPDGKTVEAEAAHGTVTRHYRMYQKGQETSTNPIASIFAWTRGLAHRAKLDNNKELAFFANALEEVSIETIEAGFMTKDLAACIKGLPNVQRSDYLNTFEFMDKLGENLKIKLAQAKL
GASC1 inh = inhibitors of GASC-1 (KDM4C) histone demethylase, primary screen, biochemical, single concentration HTS; inhibition, % at 12.5 µM; AID 720574, 2013; GST-KDM4C 2-372, H3K9me3 peptide, LANCE TR-FRET; Lysine-specific demethylase 4C (Homo sapiens), Q9H3R0; 96,000 compounds, 0.15% hits;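 active = mean replicate inhibition above about 25%, with at least 55% of replicates also reaching it, limit read from the data, passing the limit was not always enough; inconclusive = only one of those two conditions met; inactive = neither condition met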
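System – N-terminal GST-fused human GASC-1 (KDM4C) fragment, residues 2-372 · Input – enzyme final amount 10 nM · Technique – LANCE TR-FRET, Eu antibody, ULight-streptavidin, EDTA, ex 340 nm, em 618/671 nm · Medium – HEPES buffer, pH 7.5, plus ascorbate · Incubation – enzyme reaction 30 min, then detection 60 min, both room temperature · Reagent – H3K9me3 peptide with Fe(II)/2OG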
T cruzi growth-1 = T. cruzi intracellular proliferation inhibitors, primary screen, cell-based, beta-gal Tulahuen parasites, NIH3T3 host, luminescence; T. cruzi beta-gal in NIH3T3, GalScreen luminescence, 90 h; inhibition, % at 8.34 µM; 77,000 compounds, 5.9% hits;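 active = mean inhibition above about 93%, with at least 55% of replicates each passing it, limit read from the data, passing the limit was not always enough; inconclusive = only one of those two conditions holds; inactive = neither condition holds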
T cruzi growth-2 = T. cruzi intracellular proliferation inhibitors, confirmation, cell-based, NIH3T3 host, beta-gal parasite, luminescence, cherry-pick. shares compounds with T cruzi growth-1. T. cruzi beta-gal in NIH3T3, GalScreen luminescence, 90 h. inhibition, % at 8.35 µM. 5,600 compounds, 72% hits;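 active = mean replicate inhibition above about 95% and at least 55% of replicates individually reaching it, limit read from the data; inconclusive = only one of the two criteria is met; inactive = neither criterion is met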
T cruzi growth-3 = inhibitors of intracellular T. cruzi replication, confirmation, NIH3T3 host cells, beta-gal parasites, cherry-pick, set 2. T. cruzi beta-gal in NIH3T3, GalScreen luminescence, 90 h. shares compounds with T cruzi growth-1. 5,600 compounds, 21% hits. AID 651740, 2012. inhibition, % at 2.09 µM;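 active = mean inhibition above about 95%, with at least 55% of replicates also reaching it, limit read from the data; inconclusive = meets just one of the two conditions; inactive = meets neither condition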
3T3 cytotox = cytotoxicity in mouse NIH/3T3 fibroblasts, confirmation, cytotoxicity control for T. cruzi proliferation inhibitor project, cell-based, cherry-pick, single point; NIH/3T3 viability, CellTiter-Glo ATP luminescence, 90 h; shares compounds with T cruzi growth-1; cytotoxicity (signal decrease), % at 8.35 µM; 5,600 compounds, 14% hits;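 active = mean signal decrease across replicates above about 35% based on untreated-well scatter, with enough replicates individually passing, limit read from the data; inconclusive = no rule stated though some were filed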
NIH3T3 tox 2 = NIH/3T3 fibroblast cytotoxicity, confirmation, cytotoxicity control, cell-based, cherry-pick, single point, set 2 | shares compounds with T cruzi growth-1 | inhibition, % at 24.9 µM | NIH/3T3 viability, CellTiter-Glo ATP luminescence, 90 h | AID 651744, 2012 | 5,600 compounds, 56% hits;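 active = mean loss of cell viability signal at or above a set limit, and enough replicates individually reaching it; inconclusive = meets only the mean limit or only the replicate share; inactive = meets neither condition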
Numbers stand for hits; 0 = inactive; ? = inconclusive; - = not tested or not shown. This excerpt belongs to a sample that is enriched for hits.

SMILES	IDH1 R132H inh	GASC1 inh	T cruzi growth-1	T cruzi growth-2	T cruzi growth-3	3T3 cytotox	NIH3T3 tox 2
C[C@@H]1CN([C@H](C)CO)C(=O)c2cc(C#Cc3ccccn3)cnc2O[C@@H]1CN(C)Cc1cncnc1	0	0	0	-	-	-	-
O=C(Nc1nccs1)[C@@H]1[C@@H](CO)[C@@H]2Cn3c(cccc3=O)[C@@H]2N1C(=O)C1CCC1	-	0	101	0	0	0	0
O=C([C@@H]1[C@@H](CO)[C@@H]2Cn3c(ccc(/C=C/c4ccccc4)c3=O)[C@H]1N2)N1CCCCC1	-	0	0	-	-	-	-
COc1ccc(NC(=O)N2CCCCN3[C@H](C2)[C@@H](c2ccc(C#CCC(C)C)cc2)[C@@H]3CO)cc1	-	0	0	-	-	-	-
Cc1ccc(C)c(NC(=O)CSc2cc(C)c3ccccc3n2)c1	0	-	-	-	-	-	-
C[C@H](CO)N1C[C@H](C)[C@@H](CN(C)Cc2ccccn2)Oc2cc(C#CCN(C)C)ccc2S1(=O)=O	0	0	?	-	-	-	-
COc1ccc(Cl)cc1NC(=S)NCCCn1nc(C)c(Br)c1C	0	-	-	-	-	-	-
O=C(Nc1ccccc1F)N1CCCCN2[C@H](CO)[C@@H](c3ccc(C#Cc4cccnc4)cc3)[C@@H]2C1	-	0	99	108	0	0	55
C[C@@H]1CN([C@H](C)CO)C(=O)c2cc(NS(=O)(=O)c3ccc(Cl)cc3)ccc2O[C@@H](C)CCCCO[C@H]1CN(C)Cc1ccc(C(F)(F)F)cc1	-	0	0	-	-	-	-
Cc1ccc(S(=O)(=O)Nc2ccc3c(c2)CC(=O)N([C@@H](C)CO)C[C@@H](C)[C@@H](CN(C)Cc2ccc4c(c2)OCO4)O3)cc1	0	0	0	-	-	-	-
C[C@@H]1CN([C@H](C)CO)S(=O)(=O)c2ccc(/C=C/c3ccccc3)cc2O[C@H]1CN(C)C(=O)c1ccccc1	0	-	127.7	110.7	0	0	99.7
CCCC(=O)Nc1ccc2c(c1)C(=O)N(C)[C@H]1CC[C@@H](CC(=O)NCCN3CCCCC3)O[C@H]1CO2	-	0	99.2	97.9	0	0	0
COc1c(Cl)cc(C(=O)Nc2sc3c(c2C(=O)NC2CCS(=O)(=O)C2)CCC(C)C3)cc1Cl (stereo unspecified)	0	-	-	-	-	-	-
COc1ccc(C(C)C)cc1S(=O)(=O)n1cnc2cc(C)c(C)cc21	0	-	-	-	-	-	-
C[C@H](CO)N1C[C@H](C)[C@H](CN(C)S(=O)(=O)c2cccs2)Oc2ncc(-c3cccc(C(F)(F)F)c3)cc2C1=O	0	0	106	103	0	0	27
C[C@H](CO)N1C[C@H](C)[C@H](CN(C)S(=O)(=O)c2cccs2)Oc2ccc(NC(=O)Nc3ccc(C(F)(F)F)cc3)cc2C1=O	-	0	115	103	0	0	100
C[C@@H]1CCCCO[C@H](CN(C)C(=O)Nc2ccccc2)[C@H](C)CN([C@@H](C)CO)C(=O)c2cc(NS(=O)(=O)c3ccc(Cl)cc3)ccc2O1	0	0	?	101.2	0	0	0
C[C@@H]1CN([C@@H](C)CO)C(=O)c2cc(NS(=O)(=O)c3ccc(Cl)cc3)ccc2O[C@@H](C)CCCCO[C@H]1CN(C)C(=O)Nc1cccc2ccccc12	0	0	96	107	102	0	0
CCn1c(SCC(=O)Nc2ccc(F)c(Cl)c2)nnc1-c1ccncc1	0	-	-	-	-	-	-
C[C@@H]1CN([C@H](C)CO)C(=O)Cc2cc(NS(=O)(=O)c3ccc(Cl)cc3)ccc2O[C@@H]1CN(C)Cc1ccc2c(c1)OCO2	-	0	99	106	0	?	42
